{
  "source": "ChEMBL document CHEMBL1156477",
  "about": "“Small-molecule-mediated rescue of protein function by an inducible proteolytic shunt” (Proc Natl Acad Sci U S A, 2007)",
  "system": "SYF",
  "test": "Effect on proliferation of mouse SYF cells expressing FRB3-ubiquitin-C-v-src construct at 100 nM after 24 hsr by MTT assay",
  "format": "functional, cell-based",
  "method_in_brief": "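SYF cells (DMEM/10% FBS, 37°C, 5% CO2) transfected via FuGENE-6 with construct 1 plus v-Src cleavage construct; after 24 h expression, trypsinized, ~1 × 10^4 cells replated with rapamycin (100 nM) or DMSO; MTT proliferation assay performed after a further 24 h.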",
  "note": "The source made the active and inactive calls. No cut-off for these calls is given here.",
  "data": [
    {"smiles": "CO[C@H]1C[C@@H]2CC[C@@H](C)[C@@](O)(O2)C(=O)C(=O)N2CCCC[C@H]2C(=O)O[C@H]([C@H](C)C[C@@H]2CC[C@@H](O)[C@H](OC)C2)CC(=O)[C@H](C)/C=C(\\C)[C@@H](O)[C@@H](OC)C(=O)[C@H](C)C[C@H](C)/C=C/C=C/C=C/1C", "values": [
      {"measurement": "Activity", "result": "Active"}
    ]}
  ]
}
